Measured values pooled from the literature.
Protocols differ between the studies behind these lines.
Sample: plasma
Route: intravenous

[2H]c1cc(C)c(NC(=O)c2cnc(Nc3cc(N4CC[C@H](O)C4)nc(C)n3)s2)c(Cl)c1  Vd (male Sprague-Dawley rat; 1 mg/kg): 1.1 L/kg
CCOCC(=O)N1CCC[C@H](C(=O)NCc2nc(-c3ccc(C)nc3)cs2)C1  Vd (male Sprague-Dawley rat; 1 mg/kg): 0.3 L/kg
C[C@H]1CN(CC2CCN(c3ccc(C4CCC(=O)NC4=O)cc3F)CC2)CC[C@H]1NS(=O)(=O)c1ccc(Nc2ncc(C(F)(F)F)c(N3CCC[C@](C)(O)C3)n2)c(F)c1 (stereo partly shown)  Vd (rat; 2 mg/kg): 7 L/kg
C[C@H]1Oc2cc(cnc2N)-c2c(nn(C)c2C#N)CN(C)C(=O)c2ccc(F)cc21  Vd (Sprague-Dawley rat; 1 mg/kg; single dose): 2 L/kg
CCOCC(=O)N1CCC[C@H](C(=O)NCc2nc(-c3ccc(C#N)nc3)cs2)C1  Vd (male Sprague-Dawley rat; 1 mg/kg): 0.43 L/kg
C=CCn1c(=O)c2cnc(Nc3ccc(N4CCN(C)CC4)cc3)nc2n1-c1ccc2c(n1)[C@@](O)(CC)CC2  Vd (rat; 3 mg/kg): 2.8 L/kg
Cc1nc(Nc2ncc(C(=O)Nc3c(C)cccc3Cl)s2)cc(N2CCN(CCO)CC2)n1  Vd (male Sprague-Dawley rat; 1 mg/kg; single dose): 2.4 L/kg
CCONC(=O)N1CCC[C@H](C(=O)NCc2nc(-c3ccc(C#N)cc3)cs2)C1  Vd (male Sprague-Dawley rat; 1 mg/kg): 0.45 L/kg
C[C@]1(O)CCCN(c2nc(Nc3ccc(S(=O)(=O)N[C@H]4CC[C@H](CN5CCN(c6ccc(C7CCC(=O)NC7=O)c(F)c6)CC5)CC4)cc3F)ncc2C(F)(F)F)C1 (stereo partly shown)  Vd (rat; 2 mg/kg): 3 L/kg
COCC(=O)N1CCC[C@H](C(=O)NCc2nc(-c3ccc(C#N)cc3)cs2)C1  Vd (male Sprague-Dawley rat; 1 mg/kg): 0.18 L/kg
C[C@]1(O)CCCN(c2nc(Nc3ccc(S(=O)(=O)N[C@@H]4CCN(CC5CCN(c6ccc(C7CCC(=O)NC7=O)cc6F)CC5)C[C@H]4F)cc3F)ncc2C(F)(F)F)C1 (stereo partly shown)  Vd (rat; 2 mg/kg): 5 L/kg
Cc1nc(Nc2ncc(C(=O)Nc3c(C)cccc3Cl)s2)cc(N2CC[C@@H](N)C2)n1  Vd (male Sprague-Dawley rat; 1 mg/kg): 32.8 L/kg
Cn1c(=O)c2[nH]cnc2n(C)c1=O  Vd (male Sprague-Dawley rat; 22.5 mg/kg): 1.52 L/kg
CC(=O)c1c(C)c2cnc(Nc3ccc(N4CCNCC4)cn3)nc2n(C2CCCC2)c1=O  Vd (male Sprague-Dawley rat; 5 mg/kg): 3.3 L/kg
Cc1nc(Nc2ncc(C(=O)Nc3c(C)cccc3Cl)s2)cc(N2CC[C@H](O)C2)n1  Vd (male Sprague-Dawley rat; 1 mg/kg): 0.9 L/kg
Cc1cc(S(=O)(=O)N[C@H]2CC[C@H](CN3CCN(c4cccc(NC5CCC(=O)NC5=O)c4)CC3)CC2)ccc1Nc1ncc(C(F)(F)F)c(N2CCC[C@](C)(O)C2)n1 (stereo partly shown)  Vd (rat; 2 mg/kg): 10 L/kg
